Measurements as given in ChEMBL document CHEMBL1909507, “Substituted phenyl 4-(2-oxoimidazolidin-1-yl)benzenesulfonamides as antimitotics. Antiproliferative, antiangiogenic and antitumoral activity, and quantitative structure-activity relationships” (Eur J Med Chem, 2011).

Legend:
Assay type in all cases: functional, cell-based
HT-29 = assay: Antiproliferative activity against human HT-29 cells after 48 hrs by SRB assay; conditions: HT-29, 48 h
Method in brief: (§1)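 Adherent cells were seeded per line (e.g. HT-29 5000, M21 3500, MCF7 7500, CHO and CHO-VV 3-2 and CHO-TAX 5-6 1000 cells/well) and grown 24 h at 37 °C, 5% CO₂. DMSO-solubilized drug was diluted in medium and added at 1000–0.98 nM for 48 h. Cells were fixed with cold 10% TCA and stained with 0.1% sulforhodamine B, with absorbance read at 530–565 nm.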

M21 = assay: Antiproliferative activity against human M21 cells after 48 hrs by SRB assay; conditions: M21, 48 h; method in brief: as §1
MCF7 = assay: Antiproliferative activity against human MCF7 cells after 48 hrs by SRB assay; conditions: MCF7, 48 h; method in brief: as §1

Compound | IC50 (HT-29) [nM] | IC50 (MCF7) [nM] | IC50 (M21) [nM]
CCCCCc1ccc(NS(=O)(=O)c2ccc(N3CCNC3=O)cc2)cc1 | 990 | > 1000 | 870
CCCCOc1ccc(NS(=O)(=O)c2ccc(N3CCNC3=O)cc2)cc1 | 630 | 870 | 580
COc1ccc(NS(=O)(=O)c2ccc(N3CCNC3=O)cc2)cc1 | 800 | > 1000 | 580
COc1ccccc1NS(=O)(=O)c1ccc(N2CCNC2=O)cc1 | 550 | 770 | 300
CCC(C)c1ccc(NS(=O)(=O)c2ccc(N3CCNC3=O)cc2)cc1 (centres undefined) | > 1000 | > 1000 | > 1000
O=C1NCCN1c1ccc(S(=O)(=O)Nc2ccc(C3CCCCC3)cc2)cc1 | > 1000 | > 1000 | > 1000
O=C1NCCN1c1ccc(S(=O)(=O)Nc2ccccc2)cc1 | 280 | 470 | 200
CC(C)(C)c1ccc(NS(=O)(=O)c2ccc(N3CCNC3=O)cc2)cc1 | > 1000 | > 1000 | > 1000
O=C1NCCN1c1ccc(S(=O)(=O)Nc2ccc(F)cc2)cc1 | 370 | 690 | 230
N#CCc1ccc(NS(=O)(=O)c2ccc(N3CCNC3=O)cc2)cc1 | > 1000 | > 1000 | > 1000
O=C1NCCN1c1ccc(S(=O)(=O)Nc2ccc3c(c2)Cc2ccccc2-3)cc1 | 450 | 480 | 370

Second part, led by results:

IC50 (HT-29) [nM] | IC50 (MCF7) [nM] | Compound | IC50 (M21) [nM]
240 | 350 | CCc1ccccc1NS(=O)(=O)c1ccc(N2CCNC2=O)cc1 | 180
650 | 760 | O=C1NCCN1c1ccc(S(=O)(=O)Nc2ccc(OC(F)F)cc2)cc1 | 410
520 | 610 | COc1ccc(NS(=O)(=O)c2ccc(N3CCNC3=O)cc2)cc1OC | 340
230 | 230 | Cc1ccc(NS(=O)(=O)c2ccc(N3CCNC3=O)cc2)cc1C | 94
190 | 230 | Cc1cccc(NS(=O)(=O)c2ccc(N3CCNC3=O)cc2)c1C | 110
180 | 230 | Cc1ccc(NS(=O)(=O)c2ccc(N3CCNC3=O)cc2)c(C)c1 | 150
660 | 810 | CCc1ccc(NS(=O)(=O)c2ccc(N3CCNC3=O)cc2)cc1 | 480
